Values after ≈ are worked out from the molar mass of the structure shown.
Tests used:
[1] = test system: Nakaseomyces glabratus; experiment: Antifungal activity against Candida glabrata ATCC 66032 assessed as reduction in fungal cell growth incubated for 24 hrs by MTT based broth double dilution method; format: functional; settings: ATCC 66032, 24 h
In short: (§1)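 Broth double-dilution in Casitone broth. Starter cultures were grown 24 or 48 h at 37 °C, 5% CO₂, diluted 1:100, and added to serial two-fold dilutions at 64 to 0.007 µg/mL. Final inoculum was 5 x 10^4 to 5 x 10^5 CFU/mL; DMSO was 0.0012–1.3%. Plates were incubated at 37 °C, 5% CO₂, then MTT was added for 2 h. MIC followed CLSI M27-A3. Triplicates, two independent experiments.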

[2] = test system: Candida parapsilosis; experiment: Antifungal activity against Candida parapsilosis ATCC 22019 assessed as reduction in fungal cell growth incubated for 24 hrs by MTT based broth double dilution method; format: functional; settings: Lodderomyces parapsilosis, ATCC 22019, 24 h; in short: as §1
[3] = test system: Meyerozyma guilliermondii; experiment: Antifungal activity against Candida guilliermondii T-47 assessed as reduction in fungal cell growth incubated for 24 hrs by MTT based broth double dilution method; format: functional; settings: T-47, 24 h; in short: as §1
[4] = test system: Nakaseomyces glabratus; experiment: Antifungal activity against Candida glabrata 192 assessed as reduction in fungal cell growth incubated for 24 hrs by MTT based broth double dilution method; format: functional; settings: Nakaseomyces glabratus, 192, 24 h; in short: as §1
[5] = test system: Nakaseomyces glabratus; experiment: Antifungal activity against Candida glabrata ATCC 2001 assessed as reduction in fungal cell growth incubated for 24 hrs by MTT based broth double dilution method; format: functional; settings: ATCC 2001, 24 h; in short: as §1
[6] = test system: Candida parapsilosis; experiment: Antifungal activity against Candida parapsilosis ATCC 90018 assessed as reduction in fungal cell growth incubated for 24 hrs by MTT based broth double dilution method; format: functional; settings: Lodderomyces parapsilosis, ATCC 90018, 24 h; in short: as §1
[7] = test system: Candida albicans; experiment: Antifungal activity against Candida albicans P-87 assessed as reduction in fungal cell growth incubated for 24 hrs by MTT based broth double dilution method; format: functional; settings: P-87, 24 h; in short: as §1
[8] = test system: Candida dubliniensis; experiment: Antifungal activity against Candida dubliniensis T-99 assessed as reduction in fungal cell growth incubated for 24 hrs by MTT based broth double dilution method; format: functional; settings: T-99, 24 h; in short: as §1
[9] = test system: Candida albicans; experiment: Antifungal activity against Candida albicans ATCC 90028 assessed as reduction in fungal cell growth incubated for 24 hrs by MTT based broth double dilution method; format: functional; settings: ATCC 90028, 24 h; in short: as §1
[10] = test system: Candida albicans; experiment: Antifungal activity against Candida albicans SN152 assessed as reduction in fungal cell growth incubated for 24 hrs by MTT based broth double dilution method; format: functional; settings: SN152, 24 h; in short: as §1
[11] = Cytotoxicity against human HEK293T cells assessed as reduction in cell viability at 5 to 50 uM incubated for 24 hrs by XTT assay relative to control; format: cell-based, HEK-293T; settings: HEK293T cells, read-out: INH
In short: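 HEK-293T cells were grown in DMEM with 10% FBS, 1% NEAA, 1% pyruvate and pen-strep-nystatin at 37 °C and 5% CO2. 7000 cells/well were seeded on poly-D-lysine-coated wells. After 24 h the medium was renewed and compounds were added at 5–50 µM from 1 mM stocks in 10% DMSO/0.3% Tween/PBS. After 24 h, XTT was added for 2 h at 37 °C, with absorbance read at 475 nm (reference 660 nm).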

[12] = test system: Nakaseomyces glabratus; experiment: Antifungal activity against Candida glabrata 192 assessed as reduction in fungal cell growth incubated for 48 hrs by MTT based broth double dilution method; format: functional; settings: Nakaseomyces glabratus, 192, 48 h; in short: as §1
[13] = test system: Candida albicans; experiment: Antifungal activity against Candida albicans ATCC 90028 assessed as reduction in fungal cell growth incubated for 48 hrs by MTT based broth double dilution method; format: functional; settings: ATCC 90028, 48 h; in short: as §1
[14] = test system: Candida albicans; experiment: Antifungal activity against Candida albicans SN152 assessed as reduction in fungal cell growth incubated for 48 hrs by MTT based broth double dilution method; format: functional; settings: SN152, 48 h; in short: as §1
[15] = test system: HEK-293T; experiment: Cytotoxicity against human HEK293T cells assessed as reduction in cell viability at 5 to 50 uM incubated for 24 hrs by XTT assay; format: cell-based
In short: (§2)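 HEK-293T were grown in DMEM with 10% FBS; HepG2 in RPMI with 15% FBS; both at 37 °C, 5% CO₂. Cells (4000 HepG2 or 7000 HEK-293T per well) were seeded on poly-D-lysine wells. After 24 h the medium was renewed and compounds added at 5–50 µM from 1 mM stocks in 10% DMSO/0.3% Tween/PBS. After 24 h more, XTT was added for 2 h at 37 °C; absorbance was read at 475 nm against 660 nm reference.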

[16] = test system: Nakaseomyces glabratus; experiment: Antifungal activity against Candida glabrata ATCC 66032 assessed as reduction in fungal cell growth incubated for 48 hrs by MTT based broth double dilution method; format: functional; settings: ATCC 66032, 48 h; in short: as §1
[17] = test system: HepG2; experiment: Cytotoxicity against human HepG2 cells assessed as reduction in cell viability at 5 to 50 uM incubated for 24 hrs by XTT assay; format: cell-based; settings: hepg2, 24 h; in short: as §2
[18] = Cytotoxicity against human HepG2 cells assessed as reduction in cell viability at 5 to 50 uM incubated for 24 hrs by XTT assay relative to control; format: cell-based; settings: read-out: INH
In short: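 HepG2 cells were maintained in RPMI with 15% FBS, 1% NEAA, 1% pyruvate and pen-strep-nystatin at 37 °C and 5% CO2. 4000 cells/well were plated on poly-D-lysine coating and given fresh medium after 24 h. Compounds were dosed at 5–50 µM from 1 mM stocks in 10% DMSO/0.3% Tween/PBS and incubated 24 h. Viability was read by XTT (2 h, 37 °C) at 475 nm against 660 nm.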

| Compound | MIC [1] | MIC [2] | MIC [3] | MIC [4] | MIC [5] | MIC [6] | MIC [7] | MIC [8] | MIC [9] | MIC [10] | cytotoxicity at 24 h, up to 50 µM [11] | MIC [12] | MIC [13] | MIC [14] | Activity [15] | MIC [16] | Activity [17] | cytotoxicity at 24 h, up to 50 µM [18] |
| --- | --- | --- | --- | --- | --- | --- | --- | --- | --- | --- | --- | --- | --- | --- | --- | --- | --- | --- |
| COc1ccc2cc(C(=O)NCC(O)(Cn3cncn3)c3ccc(F)cc3F)c(=O)[nH]c2c1 (racemic) | > 64 µg/mL | > 64 µg/mL | > 64 µg/mL | > 64 µg/mL | > 64 µg/mL | 2 µg/mL (≈ 4.39 µM) | 2 µg/mL (≈ 4.39 µM) | > 64 µg/mL | 1 µg/mL (≈ 2.2 µM) | 4 µg/mL (≈ 8.78 µM) | – | – | – | – | – | – | – | – |
| CC[C@@H]([C@H](C)O)n1ncn(-c2ccc(N3CCN(c4ccc(OC[C@@H]5CO[C@@](Cn6cncn6)(c6ccc(F)cc6F)C5)cc4)CC3)cc2)c1=O [POSACONAZOLE] | 1 µg/mL (≈ 1.43 µM) | 0.03 µg/mL (≈ 0.0428 µM) | 0.03 µg/mL (≈ 0.0428 µM) | 0.125 µg/mL (≈ 0.178 µM) | 1 µg/mL (≈ 1.43 µM) | 0.015 µg/mL (≈ 0.0214 µM) | 0.007 µg/mL (≈ 0.00999 µM) | 0.03 µg/mL (≈ 0.0428 µM) | 0.007 µg/mL (≈ 0.00999 µM) | 0.007 µg/mL (≈ 0.00999 µM) | < 40% | 0.125 µg/mL (≈ 0.178 µM) | 0.007 µg/mL (≈ 0.00999 µM) | 0.007 µg/mL (≈ 0.00999 µM) | Toxic | > 64 µg/mL | Toxic | < 40% |
| O=C(NCC(O)(Cn1cncn1)c1ccc(F)cc1F)c1cc2ccccc2[nH]c1=O (racemic) | > 64 µg/mL | 8 µg/mL (≈ 18.8 µM) | 8 µg/mL (≈ 18.8 µM) | 16 µg/mL (≈ 37.6 µM) | 64 µg/mL (≈ 150 µM) | 2 µg/mL (≈ 4.7 µM) | 1 µg/mL (≈ 2.35 µM) | 8 µg/mL (≈ 18.8 µM) | 2 µg/mL (≈ 4.7 µM) | 0.5 µg/mL (≈ 1.18 µM) | – | – | – | – | – | – | – | – |

Second part, led by results:

| MIC [1] | MIC [2] | MIC [3] | MIC [4] | MIC [5] | MIC [6] | MIC [7] | MIC [8] | MIC [9] | MIC [10] | Compound | cytotoxicity at 24 h, up to 50 µM [11] | MIC [12] | MIC [13] | MIC [14] | Activity [15] | MIC [16] | Activity [17] | cytotoxicity at 24 h, up to 50 µM [18] |
| --- | --- | --- | --- | --- | --- | --- | --- | --- | --- | --- | --- | --- | --- | --- | --- | --- | --- | --- |
| 1 µg/mL (≈ 2.35 µM) | 2 µg/mL (≈ 4.69 µM) | 1 µg/mL (≈ 2.35 µM) | 1 µg/mL (≈ 2.35 µM) | 4 µg/mL (≈ 9.38 µM) | 0.25 µg/mL (≈ 0.586 µM) | 0.125 µg/mL (≈ 0.293 µM) | 0.5 µg/mL (≈ 1.17 µM) | 0.25 µg/mL (≈ 0.586 µM) | 0.25 µg/mL (≈ 0.586 µM) | O=C(NCC(O)(Cn1cncn1)c1ccc(F)cc1F)c1cc2ccccc2oc1=O (racemic) | – | – | – | – | – | – | – | – |
| 32 µg/mL (≈ 70.1 µM) | 2 µg/mL (≈ 4.38 µM) | 1 µg/mL (≈ 2.19 µM) | 4 µg/mL (≈ 8.76 µM) | 8 µg/mL (≈ 17.5 µM) | 0.25 µg/mL (≈ 0.548 µM) | 0.125 µg/mL (≈ 0.274 µM) | 4 µg/mL (≈ 8.76 µM) | 0.25 µg/mL (≈ 0.548 µM) | 0.5 µg/mL (≈ 1.1 µM) | COc1ccc2cc(C(=O)NCC(O)(Cn3cncn3)c3ccc(F)cc3F)c(=O)oc2c1 (racemic) | – | – | – | – | – | – | – | – |
| – | 0.007 µg/mL (≈ 0.0203 µM) | 0.007 µg/mL (≈ 0.0203 µM) | 0.06 µg/mL (≈ 0.174 µM) | 0.5 µg/mL (≈ 1.45 µM) | 0.007 µg/mL (≈ 0.0203 µM) | 0.007 µg/mL (≈ 0.0203 µM) | 0.007 µg/mL (≈ 0.0203 µM) | 0.007 µg/mL (≈ 0.0203 µM) | 0.007 µg/mL (≈ 0.0203 µM) | Clc1ccccc1C(c1ccccc1)(c1ccccc1)n1ccnc1 [CLOTRIMAZOLE] | – | 0.25 µg/mL (≈ 0.725 µM) | 0.007 µg/mL (≈ 0.0203 µM) | 0.007 µg/mL (≈ 0.0203 µM) | – | – | – | – |

From ChEMBL document CHEMBL4351026, “Antifungal activity, mode of action variability, and subcellular distribution of coumarin-based antifungal azoles” (Eur J Med Chem, 2019)
